INS-1E_ATP_HTS: preserves ATP levels in cytokine-treated INS-1E cells; protection from cytokine-induced ATP loss, % at 10 µM; INS-1E cytokine-induced death, ATP luminescence, 48 h; normalised: neutral wells 0, positive control 100; actives 0.1% (n = 20,000);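 active = mean replicate protection from cytokine-induced ATP loss at least 50% and at least 75% of replicates each reaching 50%; inconclusive = meets only one of the two criteria, mean or replicate share; inactive = fails both the mean and replicate share criteria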
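Test system: INS-1E rat cells | Quantity: 8000 cells per well | Medium: Phenol-red-free RPMI with 5% fetal bovine serum | Reagent: Cytokine cocktail of IFN-γ, TNF-α and IL-1β | Doses: One compound concentration, pin transfer | Timing: 48 h co-treatment, 10 min post-lysis read | Technique: Luminescent ATP assay (CellTiter-Glo)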
T_cruzi_intra: blocks T. cruzi growth inside host cells. intracellular Trypanosoma cruzi in host cells, plate reader. AID 651903. actives 4.9% (n = 22,000). activity score (inhibition), % at 5.01 µM; in the data active = activity score above about 55%; inconclusive = no clear call, values can overlap the other calls;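 also: parasites and compound incubated about four days before reading; 0% = median of neutral control wells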
A1_apoptosis_2: compounds inhibiting A1, read as caspase activation. MEF A1-2A-BIM cells, caspase-Glo luminescence, 3 h; percent of clofoctol response, DMSO zero. caspase activation, % (test concentration not listed). 24,000 tested, under 10 active; in the data active = caspase activation above about 5.9%; inconclusive = no clear call, values can overlap the other calls; inactive = below about 2.2%
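Material: mouse embryonic fibroblasts co-expressing A1 and BIM (A1-2A-BIM), primed for A1 dependence / Quantity: 2500 cells/well / Buffer or medium: RPMI-1640 growth medium with 10% FBS / Doses: 50 nL compound per well, pinned / Schedule: 3 h compound exposure at 37 °C / Signal: Caspase-Glo luminescence (DEVD substrate) / Measure: Caspase-3/7 activation, seen as rise in luminescence signal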
An asterisk follows results filed as active; ? = inconclusive; . = not tested or not shown. This is one part of a sample in which hits are shown more often than they occur.

SMILES INS-1E_ATP_HTS T_cruzi_intra A1_apoptosis_2
C[C@@H]1CN([C@H](C)CO)C(=O)c2cccc(NC(=O)C3CCCCC3)c2O[C@@H]1CN(C)Cc1ccc(-c2ccccc2)cc1 -64.6 45.6 .
COc1ccc2nc(Cl)nc(NC3CCCCC3)c2c1 . . -0.4
C[C@@H]1CN([C@@H](C)CO)C(=O)c2cc(NS(=O)(=O)c3ccccc3)ccc2O[C@@H]1CN(C)Cc1ccc(-c2ccccc2)cc1 -58.7 26.6 .
C[C@@H]1CN([C@@H](C)CO)C(=O)Cc2cc(NC(=O)Nc3cccc4ccccc34)ccc2O[C@@H]1CN(C)Cc1ccccc1 -21.9 66.8* .
C[C@@H]1CN([C@H](C)CO)C(=O)c2cccc(NC(=O)Nc3ccc4c(c3)OCO4)c2O[C@@H]1CN(C)Cc1ccc(C(=O)Nc2ccccc2N)cc1 10.5 68.0* .
C[C@@H]1CN([C@H](C)CO)C(=O)c2cc(NC(=O)Nc3ccc4c(c3)OCO4)ccc2O[C@H]1CN(C)Cc1ccc(Oc2ccccc2)cc1 . -5.6 .
O=C(N/N=C/c1ccc2ccccc2c1)c1ccccn1 1.1 -6.5 -9.3
O=C(CCCCCC(=O)Nc1ccccc1O)N/N=C\c1cccnc1Cl 1.4 5.3 .
C[C@H]1CN([C@@H](C)CO)C(=O)Cc2cc(NC(=O)Nc3ccc(C(F)(F)F)cc3)ccc2O[C@H]1CN(C)Cc1ccc(-c2ccccc2)cc1 -78.8 53.6 .
C[C@@H]1CN([C@H](C)CO)C(=O)c2cc(NC(=O)Nc3ccc(F)cc3)ccc2O[C@@H](C)CCCCO[C@H]1CN(C)C(=O)Nc1ccc(C(F)(F)F)cc1 . . -0.1
C[C@H]1CCCCO[C@H](CN(C)Cc2ccc(C(=O)O)cc2)[C@@H](C)CN([C@@H](C)CO)C(=O)c2cc(NS(=O)(=O)c3ccc(F)cc3)ccc2O1 . . 0.1
C[C@@H]1CN([C@@H](C)CO)C(=O)Cc2cc(NC(=O)Nc3ccc(C(F)(F)F)cc3)ccc2O[C@@H]1CN(C)Cc1ccc(Oc2ccccc2)cc1 -8.4 74.0* -1.0
O=C(N/N=C/c1cc(Br)cs1)c1ccccc1O -32.7 -21.7 -5.6
C[C@@H]1CN([C@H](C)CO)C(=O)c2cccc(NC(=O)NC3CCCCC3)c2O[C@H]1CN(C)CC1CCCCC1 -57.1 83.1* -1.1
C[C@H]1CN([C@@H](C)CO)C(=O)Cc2cc(NC(=O)Nc3cccc4ccccc34)ccc2O[C@H]1CN(C)Cc1ccccc1 -19.5 68.8* 0.3
C[C@@H]1CN([C@@H](C)CO)C(=O)c2cccc(NC(=O)Nc3ccc(C(F)(F)F)cc3)c2O[C@H]1CN(C)C(=O)Nc1ccc(C(F)(F)F)cc1 -95.5 72.2* -2.0
C[C@@H]1CN([C@H](C)CO)C(=O)Cc2cc(NC(=O)Nc3ccc(C(F)(F)F)cc3)ccc2O[C@H]1CN(C)Cc1ccc2c(c1)OCO2 0.2 7.9 -1.3
C[C@H](CO)N1C[C@H](C)[C@H](CN(C)Cc2ccc(Oc3ccccc3)cc2)Oc2c(NC(=O)C3CCOCC3)cccc2C1=O -9.3 7.1 -0.1
COc1ccc(NC(=O)Nc2ccc3c(c2)CC(=O)N([C@H](C)CO)C[C@H](C)[C@H](CN(C)Cc2ccc(C(=O)Nc4ccccc4N)cc2)O3)cc1 45.0 ? .
COCCOC(=O)N1C(=O)[C@@]2(c3ccccc31)[C@H](c1ccc(OCCO)cc1)N1[C@H](c3ccccc3)[C@H](c3ccccc3)OC(=O)[C@H]1[C@@H]2C(=O)Nc1nc2ccccc2s1 . . -0.8
C[C@H]1CN([C@@H](C)CO)C(=O)c2cccc(NC(=O)c3nc4ccccc4s3)c2O[C@@H]1CN(C)S(=O)(=O)c1cccs1 -7.7 25.0 1.4
C[C@@H]1CN([C@H](C)CO)C(=O)Cc2cc(NC(=O)C3CCCCC3)ccc2O[C@@H]1CN(C)Cc1ccc(C(=O)Nc2ccccc2N)cc1 -12.6 53.6 .
C[C@@H]1CN([C@@H](C)CO)C(=O)c2cccc(NC(=O)CCCCCC(=O)Nc3ccccc3N)c2O[C@H]1CN(C)Cc1ccc(-c2ccccc2)cc1 . . -0.6
Cc1noc(C)c1S(=O)(=O)Nc1ccc2c(c1)C(=O)N([C@H](C)CO)C[C@H](C)[C@H](CN(C)C(=O)Nc1ccc(C(F)(F)F)cc1)OCCCC[C@@H](C)O2 4.1 58.1* .
O=C1O[C@H](c2ccccc2)[C@H](c2ccccc2)N2[C@H]1[C@@H](C(=O)Nc1nc3ccccc3s1)[C@]1(C(=O)Nc3ccc(C#CC4(O)CCCCCC4)cc31)[C@H]2c1ccc(OCCO)cc1 . . 0.5
Cc1noc(C)c1S(=O)(=O)Nc1ccc2c(c1)CC(=O)N([C@H](C)CO)C[C@H](C)[C@@H](CN(C)C(=O)Nc1ccc(C(F)(F)F)cc1)O2 . . -0.3
CC(C)NC(=O)Nc1ccc2c(c1)C(=O)N([C@@H](C)CO)C[C@H](C)[C@@H](CN(C)Cc1ccc(-c3ccccc3)cc1)O2 -2.8 14.6 .
C[C@@H]1CN([C@H](C)CO)C(=O)Cc2cc(NS(=O)(=O)c3cccs3)ccc2O[C@H]1CN(C)Cc1ccc(C(=O)Nc2ccccc2N)cc1 1.9 44.3 .
